Data on 21 compounds can be found in ChEMBL document CHEMBL1146089, “Development of the first potential covalent inhibitors of anandamide cellular uptake” (J Med Chem, 2006).

For assay [1], the target named is T1, Fatty-acid amide hydrolase 1 (Rattus norvegicus, UniProt P97612).
T1 sequence (P97612 whole entry): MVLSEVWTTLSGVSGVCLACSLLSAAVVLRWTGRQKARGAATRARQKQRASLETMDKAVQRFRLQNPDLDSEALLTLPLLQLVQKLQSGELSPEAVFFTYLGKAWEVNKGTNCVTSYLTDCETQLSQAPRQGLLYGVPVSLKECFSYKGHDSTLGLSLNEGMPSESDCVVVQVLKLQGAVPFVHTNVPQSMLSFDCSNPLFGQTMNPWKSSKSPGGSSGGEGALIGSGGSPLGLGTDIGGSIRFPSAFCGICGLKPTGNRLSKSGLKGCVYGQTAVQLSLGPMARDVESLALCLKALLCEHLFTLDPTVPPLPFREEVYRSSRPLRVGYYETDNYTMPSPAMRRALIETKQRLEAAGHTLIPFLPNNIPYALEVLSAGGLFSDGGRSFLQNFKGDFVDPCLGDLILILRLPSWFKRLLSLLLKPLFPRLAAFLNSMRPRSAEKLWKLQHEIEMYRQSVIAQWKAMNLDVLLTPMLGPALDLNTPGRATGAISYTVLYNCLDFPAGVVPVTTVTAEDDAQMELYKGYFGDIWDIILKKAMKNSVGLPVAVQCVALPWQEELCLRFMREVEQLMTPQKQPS
Nature of the assay: Inhibition of [14C]anandamide hydrolysis in rat brain membrane in the absence of UV irradiation. Type of assay: functional, cell membranes.

Assay [2] deals with T1, Fatty-acid amide hydrolase 1. Nature of the assay: Inhibition of [14C]anandamide hydrolysis in rat brain membrane.
Assay [3] deals with RBL-2H3. Nature of the assay: Inhibition of uptake of [14C]anandamide co-incubated with RBL2H3 cells expressing AEA membrane transporter. Type of assay: functional, cell-based. The conditions noted are these: Rattus norvegicus. In short, it runs like this: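 RBL-2H3 cells incubated with [14C]AEA for 5 min at 37 °C with increasing compound concentrations, sometimes after a 10 min preincubation with compound. Uptake was taken as residual [14C]AEA in the medium after CHCl3/CH3OH 2:1 extraction and scintillation counting. Nonspecific binding was measured with 100 µM AEA. IC50 calculated, mean ± SE, N = 3.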

For assay [4], the system named is RBL-2H3. As to the kind of experiment: Inhibition of uptake of [14C]anandamide pre-incubated for 1 hr with intact RBL2H3 cells expressing AEA membrane transporter. Conditions: Rattus norvegicus. Type of assay: functional, cell-based. The gist of the method:
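RBL-2H3 cells preincubated with compound 60 min at 25 °C under normal lab light. Cells then washed 3× with medium containing 0.2% BSA and 2× with BSA-free medium, then given [14C]AEA for 5 min without inhibitor. Uptake was taken as residual [14C]AEA in the medium (CHCl3/CH3OH 2:1 extraction, scintillation counting). IC50, N = 3.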

Assay [5] deals with C6. Nature of the assay: Inhibition of [14C]anandamide uptake in C6 cells expressing AEA membrane transporter in dark at 10 uM. Type of assay: functional. The conditions noted are these: Rattus norvegicus. In short, it runs like this: (§1)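 Rat C6 glioma cells preincubated with compound 8 min at 25 °C, either in the dark or under UV light (315-400 nm, 125W). Cells then washed 3× with medium containing 0.2% BSA and 2× with BSA-free medium, then given [14C]AEA for 5 min with no inhibitor present. Uptake was taken as residual [14C]AEA in the medium (CHCl3/CH3OH 2:1 extraction, scintillation counting). Nonspecific binding was measured with 100 µM AEA. Values are % inhibition, mean ± SE, N = 3 or 6.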

In assay [6] the test system is C6. As to the kind of experiment: Inhibition of [14C]anandamide uptake in C6 cells expressing AEA membrane transporter under UV irradiation at 10 uM. Type of assay: functional. Conditions: Rattus norvegicus, C6, light or radiation study. In short, it runs like this:
as §1

Assay [7] concerns C6. As to the kind of experiment: Inhibition of [14C]anandamide uptake in C6 cells expressing AEA membrane transporter in dark at 5 uM. In kind it is functional. The conditions noted are these: Rattus norvegicus. The gist of the method:
as §1

The test system of assay [8] is C6. Nature of the assay: Inhibition of [14C]anandamide uptake in C6 cells expressing AEA membrane transporter under UV irradiation at 5 uM. The conditions noted are these: Rattus norvegicus, C6, light or radiation study. Type of assay: functional. In short, it runs like this:
as §1

The IC50 is the concentration at which inhibition is half-maximal. In the case of `CCCCCCCC/C=C\CCCCCCCC(=O)N[C@@H](Cc1ccc(O)cc1)C(=O)CI`, the figures for the IC50 in assay [1], in assay [2] and in assay [3] were more than 50 µM, more than 50 µM and more than 25 µM, respectively.
On to `O=C(CCCCCCC/C=C\CCCCCCCCBr)N[C@@H](CO)Cc1ccc(O)cc1`, for which the IC50 in assay [3] turned out to be 20.1 µM.
As to `N#CCCCCCCCC/C=C\CCCCCCCC(=O)N[C@H](CO)Cc1ccc(O)cc1`, the IC50 in assay [3] was found to be 23.1 µM.
For the compound `CCCCCCCC/C=C\CCCCCCCC(=O)N[C@H](Cc1ccc(O)cc1)C(=O)CI`, the concentration for half-maximal inhibition (IC50) in assay [1] is more than 50 µM; in assay [2], more than 50 µM; in assay [3], more than 25 µM.
Turning to `O=C(CCCCCCC/C=C\CCCCCCCCBr)N[C@H](CO)Cc1ccc(O)cc1`, the results for the IC50 in assay [4] and in assay [3] were more than 25 µM and 10.2 µM, respectively.
`CCCCCCCC/C=C\CCCCCCCC(=O)N[C@@H](CO)Cc1ccc(C(=O)C=[N+]=[N-])cc1`: the half-inhibitory concentration (IC50) in assay [3] was more than 25 µM.
On to `CCCCCCCC/C=C\CCCCCCCC(=O)N[C@H](CO)Cc1ccc(C(=O)CCl)cc1`, for which the IC50 in assay [3] was more than 25 µM.
By inhibition is commonly meant the drop in the measured response relative to a control, in per cent. On to `[N-]=[N+]=Nc1ccc(I)cc1C(=O)OCC/C=C\CCCCCCCC(=O)N[C@H](CO)Cc1ccc(O)cc1`, for which the IC50 in assay [1] was more than 50 µM; in assay [2] it was more than 50 µM; in assay [3], 11 µM. Further, the values for the inhibition at 10 µM in assay [5] and in assay [6] were 32.8% and 60%, respectively.
Consider `CCCCCCCC/C=C\CCCCCCCC(=O)N[C@H](CO)Cc1ccc(C(=O)c2ccccc2)cc1`, for which the inhibition at 5 µM came to 37.5% in assay [7] and 30.3% in assay [8]. Moreover, the values for the inhibition at 10 µM in assay [5] and in assay [6] were 65.8% and 57.2%, respectively. Moreover, the IC50 in assay [3] was 6 µM.
Turning to `CCCCCCCC/C=C\CCCCCCCC(=O)N[C@H](CO)Cc1ccc(C(=O)C=[N+]=[N-])cc1`, the IC50 in assay [3] is more than 25 µM.
For `O=C(CCCCCCC/C=C\CCCCCCCCI)N[C@@H](CO)Cc1ccc(O)cc1`, the results for the IC50 in assay [4] and in assay [3] were more than 25 µM and 14 µM, respectively.
Take `CCCCCCCC/C=C/CCCCCCCC(=O)N[C@H](CO)Cc1ccc(C(=O)c2ccccc2)cc1`: the IC50 in assay [3] is 10 µM.
For `CCCCCCCC/C=C\CCCCCCCC(=O)N[C@@H](Cc1ccc(O)cc1)C(=O)CCl`, the IC50 in assay [4] is more than 25 µM; in assay [1], more than 50 µM; in assay [2] it was more than 50 µM; in assay [3], 10 µM.
Turning to `CCCCCCCC/C=C\CCCCCCCC(=O)N[C@H](Cc1ccc(O)cc1)C(=O)CCl`, the figures for the IC50 in assay [1], in assay [2] and in assay [3] were more than 50 µM, more than 50 µM and more than 25 µM, respectively.
As for `O=C(CCCCCCC/C=C\CCCCCCCCI)N[C@H](CO)Cc1ccc(O)cc1`, the results for the half-maximal inhibitory concentration (IC50) in assay [4] and in assay [3] were more than 25 µM and 10.8 µM, respectively.
Turning to `O=C(CCCCCCC/C=C\CCOC(=O)c1ccccc1)N[C@H](CO)Cc1ccc(O)cc1`, the IC50 in assay [1] was more than 50 µM; in assay [2] it was more than 50 µM; in assay [3], more than 25 µM.
As for `N#CCCCCCCCC/C=C\CCCCCCCC(=O)N[C@@H](CO)Cc1ccc(O)cc1`, the IC50 in assay [3] was more than 25 µM.
Take `CCCCCCCC/C=C\CCCCCCCC(=O)N[C@H](Cc1ccc(O)cc1)C(=O)COC(=O)c1c(Cl)cccc1Cl`: the IC50 was more than 25 µM in assay [4], more than 50 µM in assay [1], more than 50 µM in assay [2] and 7.5 µM in assay [3].
As to `CCCCCCCC/C=C\CCCCCCCC(=O)N[C@H](CO)Cc1ccc(C(=O)c2ccc(O)cc2)cc1`, the inhibition at 5 µM in assay [7] came out at 28.3%; in assay [8], 68.6%. Moreover, the inhibition at 10 µM in assay [5] amounted to 73.6%; in assay [6] it was 73.2%. Further, the IC50 in assay [3] is 10.1 µM.
In the case of `CCCCCCCC/C=C\CCCCCCCC(=O)N[C@@H](CO)Cc1ccc(C(=O)c2ccc(O)cc2)cc1`, in assay [3], the IC50 stood at 8.1 µM.
As to `CCCCCCCC/C=C\CCCCCCCC(=O)N[C@@H](Cc1ccc(O)cc1)C(=O)COC(=O)c1c(Cl)cccc1Cl`, the IC50 in assay [4] was more than 25 µM; in assay [1] it was more than 50 µM; in assay [2] it was more than 50 µM; in assay [3] it was 16.1 µM.
